{"source": "paper PMC11607638", "about": "(The FASEB Journal, 2024)", "key": {"SK receptor gene SKR [1]": {"test_system": "SK receptor gene SKR", "test": "Fura-2 calcium imaging in perifused SKR-CHO-K1 cells", "assay_type": "cell-based, Aedes aegypti", "settings": "for Reversibility of stimulation upon wash-out in perifused SKR-CHO-K1 cells: Figures 4, 5, 6; for Onset (lag time) of cytosolic calcium oscillations in SKR-CHO-K1 cells: at lower concentrations, Figures 4 and 5", "how_it_was_run": "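CHO-K1 cells at 80–90% confluency were transfected in serum-free medium with pcDNA3.1(+)-SKR using jetPRIME for 24–36 h. Cells were loaded with Fura-2AM (10 µM, 50 min, 37 °C), attached to coated coverslips and perifused in HEPES buffer, pH 7.4. The 340/380 nm excitation ratio was recorded per single cell. Peptides used: SK1 300 pM–30 nM, SK2 3 nM ± devazepide 10 nM, CCK 1–100 nM. Peak area above baseline per 10 min; mean ± SEM, t-test.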"}, "CHO-K1 cells": {"test_system": "CHO-K1 cells", "test": "Fura-2 calcium imaging in un-transfected parental CHO-K1 cells", "assay_type": "cell-based, Chinese hamster", "settings": "30 nM", "how_it_was_run": "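Un-transfected CHO-K1 cells were grown in DMEM/F12 with 10% FBS, then loaded with Fura-2AM (10 µM, 50 min, 37 °C) and perifused on coated coverslips. They were exposed to SK1 or SK2 at 30 nM. Cytosolic calcium was followed as the 340/380 nm excitation ratio in single cells.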"}, "Aedes aegypti [2]": {"test_system": "Aedes aegypti", "test": "Blood-feeding time course after thoracic peptide injection", "assay_type": "in vivo", "settings": "Figure 3C", "how_it_was_run": "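Females were given 1 µL thoracic injections of DEPC water, SK1, SK2 (200 µM) or SK1+SK2 (100 µM each, final), then kept in separate cages for 24 h, 20 per group, and offered blood. Feeding was counted as complete when a mosquito stopped and no longer moved actively. Completed feeders were recorded every 10 min until all had fed; run in triplicate.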"}, "SK gene SK": {"test_system": "SK gene SK", "test": "qPCR of SK mRNA in mosquito head after peptide injection", "assay_type": "in vivo, Aedes aegypti", "settings": "after blood feeding 24 h after injection"}, "SK receptor gene SKR [3]": {"test_system": "SK receptor gene SKR", "test": "qPCR of SKR mRNA in mosquito head after peptide injection", "assay_type": "in vivo, Aedes aegypti", "settings": "after blood feeding 24 h after injection"}, "[4]": {"test": "Body weight of female mosquitoes after injection", "assay_type": "in vivo, Aedes aegypti", "settings": "for Pre-blood meal body weight among groups: DEPC water, SK2 100 μM, SK2 + proglumide (Figure 3F left)", "how_it_was_run": "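Females 3 days post-eclosion were starved 12 h, given a 1 µL thoracic injection, and starved a further 24 h. They were weighed on a balance immediately before the blood meal, 30 per group.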"}, "Aedes aegypti [5]": {"test_system": "Aedes aegypti", "test": "Blood meal size after thoracic peptide injection", "assay_type": "in vivo", "settings": "24 h", "how_it_was_run": "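Females 3 days post-eclosion, starved 12 h before and 24 h after a 1 µL thoracic injection, then blood-fed. Each mosquito was weighed before and after the meal, and intake was taken as the weight difference. SK2 was given at 50, 100 or 150 pmol/µL against DEPC water, 30 per group. For reversal, SK2 100 µM plus proglumide 14 mM (final, 1:1 mix) was injected and intake weighed 24 h later.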"}, "[6]": {"test_system": "mammalian cholecystokinin 1 receptor (CCK1R)", "test": "Fura-2 calcium imaging in isolated rat pancreatic acini", "assay_type": "cell-based", "settings": "CCK 10 pM", "how_it_was_run": "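Acini came from male Sprague-Dawley rats (250–450 g) by collagenase P digestion (0.2 g/L, 2 × 10 min, 37 °C) in HEPES-buffered saline, pH 7.4. They were loaded with Fura-2AM (10 µM, 30 min) and attached to Cell-Tak- or Matrix-Gel-coated coverslips in a perifusion chamber. The buffer was the same minus BSA, amino acids and trypsin inhibitor. Fluorescence was excited alternately at 340/380 nm and the ratio recorded over time.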"}}, "note": "Like-named read-outs stand apart in the source and are kept apart here. Square brackets hold non-standard residues; d marks the D form. Ends that are not written are not given here. sY = N[C@@H](Cc1ccc(OS(=O)(=O)O)cc1)C(=O)O", "data": [{"molecule": "FDDY(SO3H)GHMRF [SK1]", "values": [{"measurement": "Reversibility of stimulation upon wash-out in perifused SKR-CHO-K1 cells", "setting": "SK receptor gene SKR [1]", "result": "long‐lasting even after wash‐out"}, {"measurement": "Calcium response in SKR-CHO-K1 cells", "setting": "SK receptor gene SKR [1]; SK1 300 pM", "result": "did not elicit any change in calcium levels"}, {"measurement": "Calcium response in SKR-CHO-K1 cells", "setting": "SK receptor gene SKR [1]; SK1 at 1, 3, 10, and 30 nM (all)", "result": "robust calcium spikes"}, {"measurement": "Onset (lag time) of cytosolic calcium oscillations in SKR-CHO-K1 cells", "setting": "SK receptor gene SKR [1]", "result": "significant lag time"}, {"measurement": "EC50", "setting": "SK receptor gene SKR [1]; read-out: EC50, calcium spikes (area under the peaks above baseline, per 10 min), SK1, SKR-CHO-K1, Fura-2 F340/F380, monophasic dose-response, N = 5-7", "result": 1.18, "unit": "nM"}, {"measurement": "Calcium response in parental CHO-K1 cells", "setting": "CHO-K1 cells", "result": "no effect"}, {"measurement": "Prolongation of feeding, comparison with SK2 at same concentration", "setting": "Aedes aegypti [2]; SK1 200 μM", "result": "significantly less active"}, {"measurement": "SK mRNA expression vs DEPC water control", "setting": "SK gene SK", "result": "decrease significantly"}, {"measurement": "SKR mRNA expression vs DEPC water control", "setting": "SK receptor gene SKR [3]", "result": "No difference"}]}, {"molecule": "CCCN(CCC)C(=O)C(CCC(=O)O)NC(=O)c1ccccc1", "note": "(centres unmarked) [proglumide]", "values": [{"measurement": "Pre-blood meal body weight among groups", "setting": "[4]", "result": "No difference"}, {"measurement": "Blood intake after mixed injection vs DEPC water control", "setting": "Aedes aegypti [5]; proglumide 14 mM + SK2 100 μM, 1 μL", "result": "no significant difference"}, {"measurement": "Blood intake after mixed injection vs single injection of SK2 at 100 μM", "setting": "Aedes aegypti [5]; proglumide 14 mM + SK2 100 μM, 1 μL, ****p < .0001 (Figure 3F)", "result": "higher"}]}, {"molecule": "CN1C(=O)[C@@H](NC(=O)c2cc3ccccc3[nH]2)N=C(c2ccccc2)c2ccccc21", "note": "[devazepide, reference compound]", "values": [{"measurement": "Block of SK2-induced calcium increases in SKR-CHO-K1 cells (antagonism)", "setting": "SK receptor gene SKR [1]; devazepide 10 nM + SK2 3 nM", "result": "no longer induced any calcium increases"}]}, {"molecule": "CCK: sulfated cholecystokinin octapeptide (CCK), Tocris Cookson #1166 (D[sY]MGWMDF-NH2; UniProt P06307 96-103, looked up) [reference compound]", "values": [{"measurement": "Calcium response in SKR-CHO-K1 cells", "setting": "SK receptor gene SKR [1]; CCK 1 nM", "result": "no effect"}, {"measurement": "Calcium response in SKR-CHO-K1 cells", "setting": "SK receptor gene SKR [1]; CCK 10 nM and 100 nM", "result": "clear calcium increases"}, {"measurement": "Reversibility of stimulation upon wash-out in perifused SKR-CHO-K1 cells", "setting": "SK receptor gene SKR [1]", "result": "readily washed out"}, {"measurement": "Efficiency of activating SKR compared with mosquito peptide SK2", "setting": "SK receptor gene SKR [1]; SKR-CHO-K1, Figure 6", "result": "probably less efficiently than the mosquito peptide SK2"}, {"measurement": "Calcium response in rat pancreatic acini", "setting": "[6]", "result": "robust calcium oscillations"}]}, {"molecule": "GGEGEQFDDY(SO3H)GHMRF [SK2]", "values": [{"measurement": "Reversibility of stimulation upon wash-out in perifused SKR-CHO-K1 cells", "setting": "SK receptor gene SKR [1]", "result": "long‐lasting even after wash‐out"}, {"measurement": "Calcium response in SKR-CHO-K1 cells", "setting": "SK receptor gene SKR [1]; SK2 100 pM", "result": "did not stimulate any increases in calcium concentration"}, {"measurement": "Calcium response in SKR-CHO-K1 cells", "setting": "SK receptor gene SKR [1]; SK2 3 nM alone (parallel to antagonist experiment)", "result": "strong calcium oscillations"}, {"measurement": "Calcium response in SKR-CHO-K1 cells", "setting": "SK receptor gene SKR [1]; SK2 at 300 pM, 1, 3, 10, and 30 nM (all)", "result": "lasting calcium oscillations"}, {"measurement": "Onset (lag time) of cytosolic calcium oscillations in SKR-CHO-K1 cells", "setting": "SK receptor gene SKR [1]", "result": "significant lag time"}, {"measurement": "EC50", "setting": "SK receptor gene SKR [1]; read-out: EC50, calcium oscillations (areas under the peak above baseline per 10 min), SK2, SKR-CHO-K1, Fura-2 F340/F380, N = 5-8", "result": 0.251, "unit": "nM"}, {"measurement": "Calcium response in parental CHO-K1 cells", "setting": "CHO-K1 cells", "result": "no effect"}, {"measurement": "Pre-blood meal body weight among groups", "setting": "[4]", "result": "No difference"}, {"measurement": "Body weight after injection at different doses", "setting": "[4]; SK2 50, 100, 150 μM (Figure 3E left)", "result": "no changes in body weight"}, {"measurement": "Prolongation of time to complete a blood meal, vs DEPC water and among peptides", "setting": "Aedes aegypti [2]; SK1, SK2 at 200 μM, SK1 + SK2 at 100 μM each", "result": "stronger prolongation than SK1"}, {"measurement": "SK mRNA expression vs DEPC water control", "setting": "SK gene SK", "result": "decrease significantly"}, {"measurement": "Blood intake vs control", "setting": "Aedes aegypti [5]; SK2 50 μM (50 pmol in 1 μL), thoracic injection, 30 per group", "result": "no significant difference"}, {"measurement": "SKR mRNA expression vs DEPC water control", "setting": "SK receptor gene SKR [3]", "result": "No difference"}]}, {"molecule": "NCCc1ccc(O)c(O)c1", "note": "[dopamine, reference compound]", "values": [{"measurement": "Calcium response in SKR-CHO-K1 cells", "setting": "SK receptor gene SKR [1]; dopamine 1 mM", "result": "no effect"}]}]}
